According to ChEMBL document CHEMBL1122552, “Synthesis and biological evaluation of 6-amino-1H-pyrrolo[3,2-c]pyridin-4(5H)-one (3,7-dideazaguanine)” (1984):
≈ marks a conversion by molar mass, not a printed value.

Experiments:
Mus musculus [1] = assay: Compound was evaluated for median life span after tumor implantation at a dose of 50 mg/kg; type: functional
How it was run: (§1)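 P388 leukemia cells (10^6) implanted ip in groups of 6 CDF1 mice, with 30 untreated controls. Therapy began 24 h later: compound in saline given ip on days 1-5. Recorded median life span in days after implant, T/C %, and body-weight change of treated minus control animals.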

Mus musculus [2] = assay: Compound was evaluated for value at a dose of 100 mg/kg; type: functional
How it was run: (§2)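 Experiment 1: 10^6 P388 cells implanted ip in groups of 6 CDF1 mice, with 30 untreated controls. Therapy began 24 h later: saline solution given ip on days 1-5. Value is T/C, %, of median life span (days postimplant) against untreated controls.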

AA6 = assay: Ability to inhibit growth of AA-6 cells (a mutant cell line resistant to 8-azaadenine and lacks […]) was determined; type: functional; settings: Cricetulus griseus
How it was run: (§3)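 Clonogenic growth assay: log-phase cells trypsinized, diluted in McCoy's 5A with dialyzed fetal calf serum, about 200 cells per dish. Cells were grown at 0.5–3000 μM for 7 days at 37.5 °C in humidified CO2, then fixed in 10% formaldehyde and stained with 0.1% crystal violet. The minimum inhibitory concentration is the lowest tested concentration giving clones of fewer than 50 cells.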

Mus musculus [3] = assay: Compound was evaluated for value at a dose of 50 mg/kg; type: functional; how it was run: as §2
[4] = tested on: Vesicular stomatitis virus; assay: The minimum inhibitory concentration required to reduce VSV induced cytopathogenicity in primary rabbit kidney cells by 50%; type: functional
Mus musculus [5] = assay: Compound was evaluated for value at a dose of 200 mg/kg; type: functional; how it was run: as §2
Mus musculus [6] = assay: Effect on mice inoculated with P388 Lymphocytic leukemia, was studied. Compound dose is 50 mg/kg (Exp-1)Average animal body weight change of test group minus that of control animals.; type: functional
How it was run: (§4)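 Experiment 1: P388 cells (10^6) implanted ip in CDF1 mice, 6 per group, 30 untreated controls. Dosing in saline, ip, on days 1-5, starting 24 h after implant. Reported value is the mean body weight change of the treated group minus that of the controls, in g.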

Mus musculus [7] = assay: Effect on mice inoculated with P388 Lymphocytic leukemia, was studied. Compound dose is 100 mg/kg (Exp-1)Average animal body weight change of test group minus that of control animals.; type: functional; how it was run: as §4
[8] = Ability to inhibit growth of TG-1 cells (a mutant cell line resistant to 6-thioguanine and lacks hypoxanthine-guanine phosphoribosyltransferase) was determined
Mus musculus [9] = assay: Effect on mice inoculated with P388 Lymphocytic leukemia, was studied. Compound dose is 200 mg/kg (Exp-1)Average animal body weight change of test group minus that of control animals.; type: functional; how it was run: as §4
CHO = assay: Ability to inhibit growth of CHO cells was determined; type: functional; settings: Cricetulus griseus; how it was run: as §3
Mus musculus [10] = assay: Effect on mice inoculated with P388 Lymphocytic leukemia, was studied. Compound dose is 400 mg/kg (Exp-1)Average animal body weight change of test group minus that of control animals; type: functional
Human alphaherpesvirus 1 = assay: The minimum inhibitory concentration required to reduce HSV-1(KOS) induced cytopathogenicity in primary rabbit kidney cells by 50%; type: functional
How it was run: (§5)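 Inhibition of virus-induced cytopathogenicity in primary rabbit kidney cells. The minimal inhibitory concentration (μg/mL) is the one reducing cytopathogenicity by 50%, scored when cytopathogenicity was complete in virus-infected untreated controls. Minimal cytotoxic concentration was taken as the one causing microscopically detectable change in cell morphology; 400 μg/mL was the highest concentration tested.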

Human alphaherpesvirus 2 = assay: The minimum inhibitory concentration required to reduce HSV-2 (G) induced cytopathogenicity in primary rabbit kidney cells by 50%; type: functional; how it was run: as §5
Mus musculus [11] = assay: Compound was evaluated for median life span after tumor implantation at a dose of 100 mg/kg; type: functional; how it was run: as §1
Mus musculus [12] = assay: Compound was evaluated for median life span after tumor implantation at a dose of 400 mg/kg; type: functional
How it was run: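 P388 leukemia cells (10^6) implanted ip in groups of 6 BDF1 mice, with 30 untreated controls. Therapy began 24 h later: compound in saline given ip on days 1-5. Recorded median life span in days after implant, T/C %, and body-weight change of treated minus control animals.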

Coxsackievirus = assay: The minimum inhibitory concentration required to reduce Coxsackie virus type B4 induced cytopathogenicity in primary rabbit kidney cells by 50%; type: functional
Mus musculus [13] = assay: Compound was evaluated for value at a dose of 400 mg/kg; type: functional
How it was run: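 Experiment 2: 10^6 P388 cells implanted ip in groups of 6 BDF1 mice, with 30 untreated controls. Therapy began 24 h later: saline solution given ip on days 1-5. Value is T/C, %, of median life span (days postimplant) against untreated controls.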

Mus musculus [14] = assay: Compound was evaluated for median life span after tumor implantation at a dose of 200 mg/kg; type: functional; how it was run: as §1

SMILES | Median life span (Mus musculus [1]) [days] | T/C (Mus musculus [2]) [%] | MIC (AA6) [µM] | T/C (Mus musculus [3]) [%] | MIC [4] [µg/mL] | T/C (Mus musculus [5]) [%] | Activity (Mus musculus [6]) [g] | Activity (Mus musculus [7]) [g] | MIC [8] [µM] | Activity (Mus musculus [9]) [g] | MIC (CHO) [µM] | Activity (Mus musculus [10]) [g] | MIC (Human alphaherpesvirus 1) [µg/mL] | MIC (Human alphaherpesvirus 2) [µg/mL] | Median life span (Mus musculus [11]) [days] | Median life span (Mus musculus [12]) [days] | MIC (Coxsackievirus) [µg/mL] | T/C (Mus musculus [13]) [%] | Median life span (Mus musculus [14]) [days]
Nc1cc2[nH]ccc2c(O)n1 | 11.7 | 113 | 1000 (≈ 149 µg/mL) | 108 | > 400 | 114 | -0.2 | -0.6 | 1000 (≈ 149 µg/mL) | -1.6 | 1000 (≈ 149 µg/mL) | -0.7 | > 400 | > 400 | 12.3 | 16.3 | > 400 | 126 | 12.4
NC(=O)c1ncn([C@@H]2O[C@H](CO)[C@@H](O)[C@H]2O)n1 [RIBAVIRIN] |  |  |  |  |  |  |  |  |  |  |  |  | > 400 | > 400 |  |  |  |  | 
Nc1ncnc2c1ncn2C[C@H](O)CO [(S)-DHPA] |  |  |  |  |  |  |  |  |  |  |  |  | > 400 | > 400 |  |  |  |  | 
Nc1cc2[nH]cnc2c(=O)[nH]1 [DEZAGUANINE] |  |  | 500 (≈ 75.1 µg/mL) |  |  |  |  |  | 1500 (≈ 225 µg/mL) |  | 10 (≈ 1.5 µg/mL) |  | 4 (≈ 26.6 µM) | 150 (≈ 999 µM) |  |  |  |  | 
